Results: ChEMBL document CHEMBL3611968, “Reengineered tricyclic anti-cancer agents” (Bioorg Med Chem, 2015)
Active and inactive are the calls of the source. The rule behind the calls is not given here.

Legend:
NCI-H1650 [1] = test: Cytotoxicity against human NCI-H1650 cells assessed as growth inhibition after 48 hrs by MTT assay; type: functional
Summary of the method: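 H1650 cells were exposed to drug for 48 h at five concentrations bracketing 1–40 μM in 10 μM steps, with MTT read-out. GI50 is given only where the data form a sigmoidal dose response.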

[2] = target: D(1B) dopamine receptor (Homo sapiens) (UniProt P21918); test: Binding affinity to dopamine D5 receptor (unknown origin) at 0.1 mM by radioligand displacement assay relative to control
D(1B) dopamine receptor (Homo sapiens), sequence (P21918 whole entry): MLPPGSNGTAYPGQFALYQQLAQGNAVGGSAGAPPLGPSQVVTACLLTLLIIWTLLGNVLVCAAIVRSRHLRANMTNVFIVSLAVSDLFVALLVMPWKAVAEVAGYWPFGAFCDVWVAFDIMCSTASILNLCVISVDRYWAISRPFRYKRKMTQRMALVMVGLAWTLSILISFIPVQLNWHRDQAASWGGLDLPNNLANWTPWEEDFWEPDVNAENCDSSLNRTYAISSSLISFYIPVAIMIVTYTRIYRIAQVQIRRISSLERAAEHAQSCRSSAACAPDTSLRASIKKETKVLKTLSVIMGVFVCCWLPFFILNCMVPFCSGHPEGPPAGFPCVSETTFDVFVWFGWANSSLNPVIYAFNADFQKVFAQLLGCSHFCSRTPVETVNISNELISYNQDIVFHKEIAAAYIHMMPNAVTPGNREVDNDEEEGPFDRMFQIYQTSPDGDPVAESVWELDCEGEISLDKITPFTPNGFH

[3] = target: T1, D(4) dopamine receptor (Homo sapiens) (UniProt P21917); test: Binding affinity to dopamine D4 receptor (unknown origin) at 0.1 mM by radioligand displacement assay relative to control
T1 sequence (whole entry): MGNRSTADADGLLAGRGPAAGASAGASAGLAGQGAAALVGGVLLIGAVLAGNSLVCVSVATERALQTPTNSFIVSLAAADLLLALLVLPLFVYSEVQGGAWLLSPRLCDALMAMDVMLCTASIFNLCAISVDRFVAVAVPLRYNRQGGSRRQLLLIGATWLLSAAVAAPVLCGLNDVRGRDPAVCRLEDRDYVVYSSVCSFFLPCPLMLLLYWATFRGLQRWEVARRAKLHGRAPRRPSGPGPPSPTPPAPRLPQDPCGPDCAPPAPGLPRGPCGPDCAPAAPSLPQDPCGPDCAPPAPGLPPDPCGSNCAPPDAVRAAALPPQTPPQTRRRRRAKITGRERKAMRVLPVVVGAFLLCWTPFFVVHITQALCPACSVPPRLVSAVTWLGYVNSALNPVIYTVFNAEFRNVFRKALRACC

[4] = target: D(1A) dopamine receptor (Homo sapiens) (UniProt P21728); test: Binding affinity to dopamine D1 receptor (unknown origin) at 0.1 mM by radioligand displacement assay relative to control
D(1A) dopamine receptor (Homo sapiens), sequence (P21728 whole entry): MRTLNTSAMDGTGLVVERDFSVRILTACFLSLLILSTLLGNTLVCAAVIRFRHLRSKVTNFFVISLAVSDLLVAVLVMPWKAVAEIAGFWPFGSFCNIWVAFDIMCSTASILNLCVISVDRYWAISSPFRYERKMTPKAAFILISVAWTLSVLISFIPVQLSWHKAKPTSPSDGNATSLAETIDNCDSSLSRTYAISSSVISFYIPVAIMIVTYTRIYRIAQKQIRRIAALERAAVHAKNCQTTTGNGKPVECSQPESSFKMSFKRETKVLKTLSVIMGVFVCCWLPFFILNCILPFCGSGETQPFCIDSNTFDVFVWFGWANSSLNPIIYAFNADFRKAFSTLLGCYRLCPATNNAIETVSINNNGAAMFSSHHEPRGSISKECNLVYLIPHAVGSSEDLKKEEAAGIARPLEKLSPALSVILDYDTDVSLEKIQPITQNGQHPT

[5] = target: D(2) dopamine receptor (Homo sapiens) (UniProt P14416); test: Binding affinity to dopamine D2 receptor (unknown origin) at 0.1 mM by radioligand displacement assay relative to control
D(2) dopamine receptor (Homo sapiens), sequence (P14416 whole entry): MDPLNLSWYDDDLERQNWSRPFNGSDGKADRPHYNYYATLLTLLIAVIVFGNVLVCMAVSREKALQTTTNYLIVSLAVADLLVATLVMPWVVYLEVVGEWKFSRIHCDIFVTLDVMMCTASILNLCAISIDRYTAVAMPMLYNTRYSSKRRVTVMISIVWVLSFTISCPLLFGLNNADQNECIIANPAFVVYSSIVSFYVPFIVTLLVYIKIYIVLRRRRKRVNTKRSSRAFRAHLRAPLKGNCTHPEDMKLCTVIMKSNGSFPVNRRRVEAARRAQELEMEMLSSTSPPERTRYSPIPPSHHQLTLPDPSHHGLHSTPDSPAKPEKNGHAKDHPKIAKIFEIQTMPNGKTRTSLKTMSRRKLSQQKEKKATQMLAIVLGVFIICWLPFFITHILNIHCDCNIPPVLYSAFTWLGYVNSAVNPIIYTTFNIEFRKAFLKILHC

[6] = target: D(3) dopamine receptor (Homo sapiens) (UniProt P35462); test: Binding affinity to dopamine D3 receptor (unknown origin) at 0.1 mM by radioligand displacement assay relative to control
D(3) dopamine receptor (Homo sapiens), sequence (P35462 whole entry): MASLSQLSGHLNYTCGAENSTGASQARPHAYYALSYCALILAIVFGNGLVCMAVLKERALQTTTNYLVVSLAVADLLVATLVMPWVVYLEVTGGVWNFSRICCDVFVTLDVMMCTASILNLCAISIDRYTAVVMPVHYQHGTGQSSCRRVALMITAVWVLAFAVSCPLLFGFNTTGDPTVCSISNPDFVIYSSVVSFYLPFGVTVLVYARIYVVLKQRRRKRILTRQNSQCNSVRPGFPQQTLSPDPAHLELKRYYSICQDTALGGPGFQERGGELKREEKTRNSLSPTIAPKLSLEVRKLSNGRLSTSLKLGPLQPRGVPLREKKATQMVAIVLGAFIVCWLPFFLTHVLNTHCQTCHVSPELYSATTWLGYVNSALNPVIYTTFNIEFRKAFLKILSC

[7] = target: RAC-alpha serine/threonine-protein kinase (Homo sapiens) (UniProt P31749); test: Inhibition of AKT phosphorylation in human NCI-H1650 cells at 20 to 40 uM after 12 hrs by Western blot analysis; type: cell-based
RAC-alpha serine/threonine-protein kinase (Homo sapiens), sequence (P31749 whole entry): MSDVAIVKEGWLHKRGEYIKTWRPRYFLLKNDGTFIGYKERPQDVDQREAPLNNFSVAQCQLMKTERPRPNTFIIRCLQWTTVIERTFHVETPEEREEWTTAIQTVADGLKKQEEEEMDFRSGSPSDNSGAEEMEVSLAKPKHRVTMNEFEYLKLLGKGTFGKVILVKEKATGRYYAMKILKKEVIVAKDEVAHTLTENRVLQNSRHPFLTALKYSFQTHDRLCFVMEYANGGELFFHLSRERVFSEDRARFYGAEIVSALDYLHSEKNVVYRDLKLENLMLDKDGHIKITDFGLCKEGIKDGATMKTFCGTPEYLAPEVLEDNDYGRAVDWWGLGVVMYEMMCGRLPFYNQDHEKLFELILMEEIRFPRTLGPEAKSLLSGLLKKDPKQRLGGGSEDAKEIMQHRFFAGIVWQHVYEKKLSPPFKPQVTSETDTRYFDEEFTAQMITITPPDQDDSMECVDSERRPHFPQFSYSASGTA

NCI-H1650 [8] = test: Inhibition of ERK phosphorylation in human NCI-H1650 cells at 20 to 40 uM after 12 hrs by Western blot analysis; type: cell-based
[9] = AUCinfinity in mouse at 25 mg/kg, po; type: ADME, organism-based; set-up: dose 25 mg/kg, route oral, time infinity; conditions: in vivo
[10] = AUClast in mouse at 100 mg/kg, ip administered through DMA/solutol/water; type: ADME, organism-based; conditions: in vivo
[11] = Tmax in mouse at 100 mg/kg, po; type: ADME, organism-based; conditions: in vivo
[12] = Bioavailability in mouse at 25 mg/kg, ip; type: ADME, organism-based; conditions: in vivo
[13] = Bioavailability in mouse at 100 mg/kg, ip administered through DMA/solutol/water; type: ADME, organism-based; conditions: in vivo
[14] = AUClast in mouse at 25 mg/kg, ip; type: ADME, organism-based; conditions: in vivo
[15] = Oral bioavailability in mouse at 100 mg/kg; type: ADME, organism-based; conditions: in vivo
[16] = AUClast in mouse at 1 mg/kg, iv; type: ADME, organism-based; conditions: in vivo
[17] = Tmax in mouse at 25 mg/kg, ip; type: ADME, organism-based; conditions: in vivo
[18] = Cmax in mouse at 100 mg/kg, po; type: ADME, organism-based; set-up: dose 100 mg/kg, route oral; conditions: in vivo
[19] = AUCinfinity in mouse at 25 mg/kg, ip; type: ADME, organism-based; set-up: dose 25 mg/kg, time infinity, route intraperitoneal; conditions: in vivo
[20] = Volume of distribution at steady state in mouse at 1 mg/kg, iv; type: ADME, organism-based; conditions: in vivo, read-out: Vdss
[21] = AUClast in mouse at 25 mg/kg, po; type: ADME, organism-based; conditions: in vivo
[22] = Cmax in mouse at 25 mg/kg, po; type: ADME, organism-based; set-up: dose 25 mg/kg, route oral; conditions: in vivo
[23] = Oral bioavailability in mouse at 25 mg/kg; type: ADME, organism-based; conditions: in vivo
[24] = AUCinfinity in mouse at 1 mg/kg, iv; type: ADME, organism-based; set-up: dose 1 mg/kg, time infinity, route intravenous; conditions: in vivo
[25] = AUClast in mouse at 100 mg/kg, po; type: ADME, organism-based; conditions: in vivo
[26] = Cmax in mouse at 25 mg/kg, ip; type: ADME, organism-based; set-up: dose 25 mg/kg, route intraperitoneal; conditions: in vivo
[27] = AUCinfinity in mouse at 100 mg/kg, ip administered through DMA/solutol/water; type: ADME, organism-based; set-up: dose 100 mg/kg, route intraperitoneal, time infinity; conditions: in vivo
[28] = Cmax in mouse at 100 mg/kg, ip administered through DMA/solutol/water; type: ADME, organism-based; set-up: dose 100 mg/kg, route intraperitoneal; conditions: in vivo
[29] = Tmax in mouse at 25 mg/kg, po; type: ADME, organism-based; conditions: in vivo
[30] = Half life in mouse at 1 mg/kg, iv; type: ADME, organism-based; conditions: in vivo
[31] = Clearance in mouse at 1 mg/kg, iv; type: ADME, organism-based; conditions: in vivo
[32] = Tmax in mouse at 100 mg/kg, ip administered through DMA/solutol/water; type: ADME, organism-based; conditions: in vivo
[33] = AUClast in mouse at 10 mg/kg, ip; type: ADME, organism-based; conditions: in vivo
NCI-H1650 [34] = test: Cell cycle arrest in human NCI-H1650 cells assessed as accumulation at sub-G1 phase by propidium iodide staining-based flow cytometric analysis; type: functional
[35] = target: D(1A) dopamine receptor (Homo sapiens) (UniProt P21728); test: Binding affinity to dopamine D1 receptor (unknown origin) at 1 mM by radioligand displacement assay relative to control
[36] = Tmax in mouse at 10 mg/kg, po; type: ADME, organism-based; conditions: in vivo
[37] = Half life in mouse at 10 mg/kg, po; type: ADME, organism-based; conditions: in vivo
[38] = AUCinfinity in mouse at 10 mg/kg, po; type: ADME, organism-based; set-up: dose 10 mg/kg, time infinity, route oral; conditions: in vivo
[39] = Oral bioavailability in mouse at 10 mg/kg; type: ADME, organism-based; conditions: in vivo
Mus musculus = test: Toxicity in mouse assessed as induction of lethargy at 10 mg/kg relative to control; type: organism-based; conditions: in vivo
[40] = AUClast in mouse at 10 mg/kg, po; type: ADME, organism-based; conditions: in vivo
[41] = Initial drug concentration in mouse at 1 mg/kg, iv; type: ADME, organism-based; conditions: in vivo
NCI-H1650 [42] = test: Cytotoxicity against human NCI-H1650 cells assessed as reduction of colony formation at 20 to 40 uM after 7 days by crystal violet staining; type: functional, cell-based
[43] = target: D(3) dopamine receptor (Homo sapiens) (UniProt P35462); test: Binding affinity to dopamine D3 receptor (unknown origin) at 1 mM by radioligand displacement assay relative to control
[44] = Half life in mouse at 1 mg/kg, ip; type: ADME, organism-based; conditions: in vivo
[45] = target: D(2) dopamine receptor (Homo sapiens) (UniProt P14416); test: Binding affinity to dopamine D2 receptor (unknown origin) at 1 mM by radioligand displacement assay relative to control
[46] = AUCinfinity in mouse at 1 mg/kg, ip; type: ADME, organism-based; set-up: time infinity, route intraperitoneal; conditions: in vivo
[47] = Tmax in mouse at 10 mg/kg, ip; type: ADME, organism-based; conditions: in vivo
[48] = Cmax in mouse at 10 mg/kg, ip; type: ADME, organism-based; set-up: dose 10 mg/kg, route intraperitoneal; conditions: in vivo
[49] = Cmax in mouse at 10 mg/kg, po; type: ADME, organism-based; set-up: dose 10 mg/kg, route oral; conditions: in vivo
[50] = Bioavailability in mouse at 10 mg/kg, ip; type: ADME, organism-based; conditions: in vivo

Cc1ccc(S(=O)(=O)NCCCN2c3ccccc3CCc3ccc(Cl)cc32)cc1
GI50 (NCI-H1650 [1]; NCI-H1650, 48 h): > 40 µM
inhibition [2]: < 10%
inhibition [3]: < 5%
inhibition [4]: < 5%
inhibition [5]: < 5%
inhibition [6]: < 5%

O=S(=O)(NCCN1c2ccccc2Sc2ccc(Cl)cc21)c1ccc(Cl)cc1
GI50 (NCI-H1650 [1]; NCI-H1650, 48 h): 20 µM
inhibition [7]: Active
inhibition (NCI-H1650 [8]): Active

O=S(=O)(NC[C@H](O)CN1c2ccccc2CCc2ccccc21)c1ccc(OC(F)(F)F)cc1
GI50 (NCI-H1650 [1]; NCI-H1650, 48 h): 15 µM
AUC(0-inf) [9]: 3460 ng·h/mL
AUC(0-t) [10]: 34700 ng·h/mL
Tmax [11]: 2 h
bioavailability [12]: 62%
bioavailability [13]: 94%
AUC(0-t) [14]: 5700 ng·h/mL
bioavailability [15]: 50%
AUC(0-t) [16]: 370 ng·h/mL
Tmax [17]: 1 h
Cmax [18]: 4880 ng/mL
AUC(0-inf) [19]: 5790 ng·h/mL
Vd [20]: 1.61 L/kg
AUC(0-t) [21]: 3300 ng·h/mL
Cmax [22]: 1310 ng/mL
bioavailability [23]: 36%
AUC(0-inf) [24]: 376 ng·h/mL
AUC(0-t) [25]: 18500 ng·h/mL
Cmax [26]: 2240 ng/mL
AUC(0-inf) [27]: 34700 ng·h/mL
Cmax [28]: 6490 ng/mL
Tmax [29]: 1 h
half-life [30]: 0.81 h
clearance [31]: 44 mL/min/kg
Tmax [32]: 1 h

COC(=O)NCCCN1c2ccccc2Sc2ccc(Cl)cc21
AUC(0-t) [33]: 1450 ng·h/mL
GI50 (NCI-H1650 [1]; NCI-H1650, 48 h): > 40 µM
Activity (NCI-H1650 [34]): Dose-dependent effect
AUC(0-t) [16]: 310 ng·h/mL
inhibition [2]: < 10%
inhibition [35]: 14%
Tmax [36]: 0.5 h
half-life [37]: 1.19 h
AUC(0-inf) [38]: 498 ng·h/mL
bioavailability [39]: 15.8%
Activity (Mus musculus): Non-toxic
AUC(0-t) [40]: 489 ng·h/mL
inhibition [3]: < 5%
C0 [41]: 1200 ng/mL
Activity (NCI-H1650 [42]): Active
inhibition [4]: < 5%
Vd [20]: 1.76 L/kg
inhibition [43]: 22%
inhibition [5]: < 5%
inhibition [6]: < 5%
half-life [44]: 2.87 h
inhibition [45]: 21%
AUC(0-inf) [24]: 317 ng·h/mL
AUC(0-inf) [46]: 1450 ng·h/mL
Tmax [47]: 0.25 h
Cmax [48]: 859 ng/mL
Cmax [49]: 349 ng/mL
bioavailability [50]: 46.6%
clearance [31]: 52.5 mL/min/kg

O=S(=O)(NCCCN1c2ccccc2CCc2ccccc21)c1ccc2c(c1)OCO2
GI50 (NCI-H1650 [1]): inactive

O=S(=O)(NCCCN1c2ccccc2CCc2cccnc21)c1ccc(OC(F)(F)F)cc1
GI50 (NCI-H1650 [1]; NCI-H1650, 48 h): 22 µM

O=S(=O)(NCCCN1c2ccccc2CCc2ccccc21)c1ccc(C(F)(F)F)cc1
GI50 (NCI-H1650 [1]; NCI-H1650, 48 h): 14.3 µM

O=S(=O)(NC1CCCC(=C2c3ccccc3CCc3ccccc32)C1)c1ccc(OC(F)(F)F)cc1 (configuration not stated)
GI50 (NCI-H1650 [1]; NCI-H1650, 48 h): 15 µM
